# An excerpt weighted towards active compounds, which were near 3% of everything screened.
# PvdQ acylase: P. aeruginosa PvdQ acylase inhibitors, primary screen, biochemical, fluorescence, plate reader and imaging, single point. PvdQ acylase [Pseudomonas aeruginosa LESB58]. purified PvdQ acylase. inhibition, % at 10 µM. 0.063% of 340,000 active; in the data active = inhibition above about 30%, passing the limit was not always enough; inconclusive = no clear call, values can overlap the other calls;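 also: 0% = vehicle neutral wells and 100% = reference inhibitor wells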
# N-glyco inh: increase of ERlucT glycosylation luciferase signal, primary screen, N-linked glycosylation inhibitor project, D54 ERlucT cells, luminescence, set 2; D54 ERlucT glycosylation luciferase reporter, 24 h; percent of 100 nM tunicamycin response; reporter increase, % at 12.5 µM; 0.23% of 360,000 active;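 active = mean luciferase reporter signal, scaled so untreated is 0 and the glycosylation-blocking control 100, at or above a set limit in every replicate; inconclusive = mean reaches the limit but not every replicate does; inactive = mean below the limit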;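 also: luciferase carries N-glycosylation sites so blocking glycosylation raises the light; 0% = median of neutral control wells and 100% = median of 100 nM tunicamycin wells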
# PfHsp90 yeast 2: growth inhibition of PfHsp90-expressing yeast, primary screen, antimalarial PfHsp90 inhibitor project, S. cerevisiae, BacTiter-Glo luminescence, single point, set 2; AID 504621, 2011; inhibition, % at 9.4 µM; BacTiter-Glo ATP, 48 h; yeast lacking PDR1 and PDR3 efflux regulators; 0.32% of 310,000 active;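 active = every replicate shows inhibition above about 80%, whatever the replicate mean, limit read from the data; inconclusive = mean inhibition reaches the set limit but some replicate falls short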;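 also: 0% = DMSO neutral controls and 100% = 20 µM radicicol positive controls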
# CaV13 ICDI inh: Disruptors of the CACNA1D IQ motif to Ca2+-dependent inactivation inhibitor domain association, primary screening, Förster resonance energy transfer in intact living … | HEK cells, CFP/YFP FRET ICDI-IQ, plate reader, 10 min; percent FRET-ratio fall versus neutral wells | inhibition, % at 12.3 µM | 0.098% of 340,000 active | AID 743397;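 active = mean replicate inhibition of at least 30% and at least 1% of replicates passing that level; inconclusive = only one of the two criteria is met; inactive = neither criterion is met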;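 also: 0% = median of the neutral control wells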
# HSF1 activator: HSF-1 activators, primary screen, NIH3T3-HGL cells, MG132 stress, luminescence, single point; activation, % at 9 µM; AID 504408, 2011; NIH3T3-HGL HSF-1 luciferase reporter, 8 h; 100% = twice DMSO control signal; 1.7% of 300,000 active;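 active = mean replicate activation of at least 50% with a set share of replicates each reaching 50%; inconclusive = only one of those two conditions met; inactive = mean below 50% and too few replicates reaching it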;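 also: 0% = median of the neutral control wells and 100% = twice that signal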
# T cruzi inh: inhibitors of intracellular T. cruzi growth, primary screen, luminescence, NIH3T3 host cells | inhibition, % (test concentration not listed) | AID 1885, 2009 | 1.4% of 300,000 active | T. cruzi beta-gal in NIH3T3, 90 h;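 active = mean inhibition across valid replicates above about 55%, limit read from the data; inconclusive = mean below that limit but half or more replicates reach it; inactive = mean below it, under half of replicates reach it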;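 also: signal also drops with host cell toxicity which is not excluded here; 0% = plate median of DMSO wells and 100% = zero luminescence signal; higher percent means less beta-gal luminescence so fewer parasites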
#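 System: NIH/3T3 fibroblasts plus reporter T. cruzi. Medium: DMEM plus 2% FBS. Probe or stimulus: 5000 reporter trypomastigotes per well. Compound: single 50 nL compound addition per well in DMSO. Incubation: co-culture of at least 90 h after 3 h attachment. Detection: GalScreen β-gal luminescence, detergent lysis, 60 min. Evaluation: parasite load inhibition, %.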
# * marks the source's active call; other numbers are inactive results; ? = inconclusive; . = not tested or not shown; + = active, no number.
SMILES,PvdQ acylase,N-glyco inh,PfHsp90 yeast 2,CaV13 ICDI inh,HSF1 activator,T cruzi inh
C=CCn1c(O)c(N=NC(=S)Nc2cccc(OC)c2)c2ccccc21,-5,7,-64,-10,14,59*
CC1(C(=O)NS(=O)(=O)C2CC2)CCN(C(=O)COc2ccc(Cl)cc2Cl)C1 (centres undefined),.,1,.,-4,.,.
CCCn1c(O)c(C=Nc2ccccc2)sc1=S,-12,-2,7,-1,15,15
O=[N+]([O-])c1ccc(CN2CCN(Cc3c[nH]c4ccccc34)CC2)cc1,-10,3,8,-6,-4,56*
CCCN(CCC)CCCNC(=O)CS(=O)Cc1nc(-c2ccc(OC)c(OC)c2)oc1C (centres undefined),-15,1,-9,-6,55*,-15
COc1c(OC(C)=O)ccc(/C=C/c2ccc3ccccc3n2)c1[N+](=O)[O-],-8,-6,-9,-9,65*,-28
COc1cc(CC(=O)N(c2ccccc2)c2nc(C)cs2)cc(OC)c1OC,-14,2,19,-3,62*,-2
COc1ccccc1NC(=O)C1=C(C)NC2=C(C(=O)CC(c3ccc(OC)c(OC)c3)C2)C1c1coc2ccccc2c1=O (centres undefined),2,-3,0,-5,67*,37
C[C@H]1COc2cc(NCCO)ccc2S(=O)(=O)N1,.,.,.,-3,.,.
O=C1S/C(=C/c2ccc(N3CCOCC3)o2)C(=O)N1Cc1c(F)cccc1Cl,-1,-4,95*,-4,102*,36
Cc1ccc(C(=O)NNc2cc(N3CCCC3)nc(N3CCCC3)n2)cc1,.,.,.,.,-14,81*
Cc1cc(=O)n(C)c2ccccc12,-12,4,0,-2,-6,-6
Oc1ccccc1/C=N/NC(=S)NC1CC2C=CC1C2 (centres undefined),4,7,-46,-5,28,-27
COc1ccc(CCn2c(-c3cccc([N+](=O)[O-])c3)nc3nc4ccccc4nc32)cc1,-1,1,15,-5,.,.
Cc1ccc(C)c(N2CCN(C3CCCCC3NS(=O)(=O)c3ccccc3)CC2)c1 (centres undefined),4,-7,4,.,6,37
COc1ccc(-c2noc(-c3ccc(Cl)cc3[N+](=O)[O-])n2)cc1OC,-6,2,-35,-16,53*,-6
COC(=O)c1cc2c(c3c4cc(F)ccc4n(S(=O)(=O)c4ccc(OC)cc4)c13)C(=O)N(C)C2,.,.,.,-5,.,.
COc1cccc(OCCNC(=O)c2cccc(OC)c2)c1,-8,3,27,-3,-3,-19
Fc1ccc(N2CCN(Cc3c[nH]c4ccccc34)CC2)cc1,.,.,.,.,9,73*
O=C(OC1CCOC1=O)c1cc(Cl)ccc1[N+](=O)[O-] (centres undefined),-3,0,-2,-4,58*,-6
Cc1ccc(C)c(NC(=S)NC(NC(=O)Cc2cccc3ccccc23)C(Cl)(Cl)Cl)c1 (centres undefined),-10,74*,-10,.,.,38
O=S(=O)(Nc1ccncc1)c1cc(Cl)ccc1Cl,5,-1,-39,-3,-24,-3
Oc1ccc(-c2c(-c3ccsc3)sc3ccccc23)cc1,-4,-2,107*,-8,0,16
CN1C(=O)/C(=C/c2ccc(OCc3cccc(F)c3)cc2)NC1=S,-16,-3,-15,-20,6,-11
COc1ccc(NC(=O)c2cccc([N+](=O)[O-])c2)cc1,12,1,-5,-4,-7,5
SMILES,PvdQ acylase,N-glyco inh,PfHsp90 yeast 2,CaV13 ICDI inh,HSF1 activator,T cruzi inh
O=C(NCc1ccccc1Br)c1cccc2c1C(=O)c1ccc(-c3ccc(OC(F)(F)F)cc3)cc1S2(=O)=O,0,156*,-25,.,.,.
O=[N+]([O-])c1cc(Cl)ccc1N1CCCCC1,6,2,9,-2,21,-14
CSc1nc2cc(Oc3cccc(Cl)c3Cl)c(Cl)cc2[nH]1,1,-2,109*,-6,-17,?
Cc1cccc(-n2c(SCc3cc(=O)n4ccsc4n3)nc3ccccc32)c1,2,-4,-12,-7,4,62*
COc1cc(/C=C/CN2CCC(C(=O)NC(c3ccc(F)cc3)c3ccc4ccccc4n3)CC2)ccc1OC(C)=O (centres undefined),.,-4,.,-7,.,.
Cc1ccc(Nc2cc(-n3nc(C)cc3C)ncn2)c(C)c1,-11,1,.,-8,22,23
c1ccc(CCNc2ccnc3cc4ccccc4cc23)cc1,-3,-11,5,15,18,59*
COc1ccc(S(=O)(=O)Nc2ccccn2)cc1,-19,1,-14,-2,-2,-8
Cc1ccc(N/C(SCc2ccccc2C)=C(/C#N)C(=O)NCc2ccco2)cc1C,-11,-3,.,-5,12,60*
CCCCCCCCN1C(=O)[C@@H](CC(=O)NCC23CC4CC(CC(C4)C2)C3)C[C@@]2(C(=O)OC)C1=C[C@H](C(C)(C)C)O[C@@H]2C,.,.,.,-7,.,.
Brc1ccc(C2C3=C(Nc4ncnn42)c2ccccc2OC3c2ccncc2)cc1 (centres undefined),-12,-6,-32,-4,-10,60*
COc1cccc(CNC(=O)[C@H]2CCCN2C(=O)[C@H]2CCCN2C(=O)c2cccc3ccccc23)c1,.,.,.,-4,.,.
O=C(O)CSc1c2ccccc2cc2ccccc12,5,1,8,-2,-17,-4
O=c1ccn2c(n1)OC1CC2OC1COC(c1ccccc1)(c1ccccc1)c1ccccc1 (centres undefined),.,.,.,-12,.,.
O=C1COc2ccc(OCc3ccc(F)cc3)cc21,-17,-4,15,-8,54*,0
CC(C)(C)c1ccc(OCCON2C(=O)CCC2=O)c(Cl)c1,-16,3,-97,-8,10,-12
Cc1ccc(CN(Cc2cccnc2)C(=O)CN2C(=O)COc3ccccc32)o1,2,1,.,-7,2,55*
CC(C)C[C@H]1CN([C@@H](CC(C)C)CN2CCCC2CN2C(=S)NC[C@@H]2Cc2ccccc2)C(=S)N1CCc1ccccc1 (some centres undefined),.,.,.,-6,.,.
O=C(Nc1ccc(F)cc1)OC[C@@H]1CSCCS(=O)(=O)N1,.,.,.,-5,.,.
O=C(Nc1nc2cc3c(cc2s1)OCO3)C1CC1,-9,-1,9,-4,16,56*
COCc1c(Br)c(C)nc(OCC(=O)N/N=C/c2cc(C)n(-c3ccc([N+](=O)[O-])cc3)c2C)c1C#N,-7,-5,-10,-1,.,63*
CCN(CC)c1ccc(/C=C/c2cccc[n+]2C)c(OC)c1,-3,28*,8,-155,-1,66*
COc1ccc(NC(=O)C(NCC(C)C)c2ccccc2)cc1Cl (centres undefined),-5,0,12,-1,71*,-6

# Screening results (PubChem BioAssay)
